Published values gathered from unrelated publications.
Protocols differ between the studies behind these lines.

Compound	test	test system	conditions	endpoint	value
O=c1nc(N2CCN(CC3CCCCC3)CC2)sc2c([N+](=O)[O-])cc(C(F)(F)F)cc12		CD-1 mouse, plasma	oral, 100 mg/kg, 15 min	concentration	2280 ng/mL
CC(C)(O)c1ccccc1-c1ccc2[nH]c(/C=C/c3ccc(C(F)(F)F)cc3)nc2c1		male human, plasma	oral, 2 mg, single dose, fasted, healthy volunteers	MRT	77.2 h
CC(C)(C)c1ccc(O)c(CN(Cc2cc(C(C)(C)C)ccc2O)C2CCC(NC(N)=O)CC2)c1 (stereo not shown)		male C57BL/6 mouse, brain	intraperitoneal, 25 mg/kg, single dose	half-life	10.1 h
N#CN1C[C@H](n2nc(-c3ccc(Oc4ccc(Cl)cn4)cc3)c(C(N)=O)c2N)CCC12CC2		human, plasma	oral, 600 mg, fasted	MRT	31.6 h
O=C1NN=C(N=Cc2ccc(O)cc2O)C1=NNn1c(-c2ccccc2)nc2ccccc2c1=O				logP	3.38
CC(C)Oc1cccc(-c2cnc(N3CCC(C(N)=O)CC3)s2)c1		male Swiss mouse, brain	oral, 30 mg/kg, 4 h, single dose	concentration	83 nM
CC(C)CN(C[C@@H](O)[C@H](Cc1ccccc1)NC(=O)O[C@H]1CO[C@H]2OCC[C@H]21)S(=O)(=O)c1ccc(N)cc1		BALB/c mouse, plasma	intravenous, 2.5 mg/kg, 6 h	concentration	4.19 ng/mL
COc1cc(/C=C/c2ccccc2)cc(OC)c1	HPLC			chromatographic logP	> 3.14
CS(=O)(=O)CCC#N		human, plasma	oral, 100 mg, single dose, fasted	MRT	30.5 h
Oc1cccc(CCc2ccccc2)c1	HPLC			chromatographic logP	> 3.14
O=C(O)C1CCN(c2ncc(-c3ccc4c(c3)OCCCO4)s2)CC1		male Swiss mouse, plasma	oral, 30 mg/kg, 24 h, single dose	concentration	1570 ng/mL
c1cnc2ccc(Nc3nc(NC4CC4)c4nc[nH]c4n3)cc2c1		human, plasma	oral, 200 mg/m², patients	MRT(0-t)	5.7 h
CC(C)(Nc1nc(-c2ccccn2)nc2ccccc12)c1ccccn1		female BALB/c mouse, plasma	intravenous, 1 mg/kg, 15 min	concentration	963 ng/mL
